We go through 23 compounds from ChEMBL document CHEMBL4257575, “Discovery of Novel Flavonoid Dimers To Reverse Multidrug Resistance Protein 1 (MRP1, ABCC1) Mediated Drug Resistance in Cancers Using a High Throughput Platform with "Click Chemistry"” (J Med Chem, 2018).

The target in this series is Multidrug resistance-associated protein 1 (Homo sapiens, UniProt P33527). In words: Inhibition of MRP1 in human 2008/MRP1 cells assessed as potentiation of doxorubicin-induced cytotoxicity by measuring cell survival at 2 uM after 5 days by MTS assay relative to control. Type of series: cell-based. The note with it: 120 h. Put shortly:
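2008/MRP1 cells (retroviral human MRP1 transfectant; RPMI 1640, 10% FBS) at 4,000 per well, with 100 nM doxorubicin plus crude, unpurified click products in DMSO: 2 µM in the primary screen, 1 µM in the secondary. Incubated 5 days at 37 °C. MTS/PMS added for 2 h at 37 °C, absorbance read at 490 nm. % survival is relative to wells without DOX or product. Run in triplicate, at least three experiments.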
(In general: Formazan colour is commonly taken as a measure of viable cells.)

SMILES strings stand for the structures.

Chain of Multidrug resistance-associated protein 1 (P33527 whole entry): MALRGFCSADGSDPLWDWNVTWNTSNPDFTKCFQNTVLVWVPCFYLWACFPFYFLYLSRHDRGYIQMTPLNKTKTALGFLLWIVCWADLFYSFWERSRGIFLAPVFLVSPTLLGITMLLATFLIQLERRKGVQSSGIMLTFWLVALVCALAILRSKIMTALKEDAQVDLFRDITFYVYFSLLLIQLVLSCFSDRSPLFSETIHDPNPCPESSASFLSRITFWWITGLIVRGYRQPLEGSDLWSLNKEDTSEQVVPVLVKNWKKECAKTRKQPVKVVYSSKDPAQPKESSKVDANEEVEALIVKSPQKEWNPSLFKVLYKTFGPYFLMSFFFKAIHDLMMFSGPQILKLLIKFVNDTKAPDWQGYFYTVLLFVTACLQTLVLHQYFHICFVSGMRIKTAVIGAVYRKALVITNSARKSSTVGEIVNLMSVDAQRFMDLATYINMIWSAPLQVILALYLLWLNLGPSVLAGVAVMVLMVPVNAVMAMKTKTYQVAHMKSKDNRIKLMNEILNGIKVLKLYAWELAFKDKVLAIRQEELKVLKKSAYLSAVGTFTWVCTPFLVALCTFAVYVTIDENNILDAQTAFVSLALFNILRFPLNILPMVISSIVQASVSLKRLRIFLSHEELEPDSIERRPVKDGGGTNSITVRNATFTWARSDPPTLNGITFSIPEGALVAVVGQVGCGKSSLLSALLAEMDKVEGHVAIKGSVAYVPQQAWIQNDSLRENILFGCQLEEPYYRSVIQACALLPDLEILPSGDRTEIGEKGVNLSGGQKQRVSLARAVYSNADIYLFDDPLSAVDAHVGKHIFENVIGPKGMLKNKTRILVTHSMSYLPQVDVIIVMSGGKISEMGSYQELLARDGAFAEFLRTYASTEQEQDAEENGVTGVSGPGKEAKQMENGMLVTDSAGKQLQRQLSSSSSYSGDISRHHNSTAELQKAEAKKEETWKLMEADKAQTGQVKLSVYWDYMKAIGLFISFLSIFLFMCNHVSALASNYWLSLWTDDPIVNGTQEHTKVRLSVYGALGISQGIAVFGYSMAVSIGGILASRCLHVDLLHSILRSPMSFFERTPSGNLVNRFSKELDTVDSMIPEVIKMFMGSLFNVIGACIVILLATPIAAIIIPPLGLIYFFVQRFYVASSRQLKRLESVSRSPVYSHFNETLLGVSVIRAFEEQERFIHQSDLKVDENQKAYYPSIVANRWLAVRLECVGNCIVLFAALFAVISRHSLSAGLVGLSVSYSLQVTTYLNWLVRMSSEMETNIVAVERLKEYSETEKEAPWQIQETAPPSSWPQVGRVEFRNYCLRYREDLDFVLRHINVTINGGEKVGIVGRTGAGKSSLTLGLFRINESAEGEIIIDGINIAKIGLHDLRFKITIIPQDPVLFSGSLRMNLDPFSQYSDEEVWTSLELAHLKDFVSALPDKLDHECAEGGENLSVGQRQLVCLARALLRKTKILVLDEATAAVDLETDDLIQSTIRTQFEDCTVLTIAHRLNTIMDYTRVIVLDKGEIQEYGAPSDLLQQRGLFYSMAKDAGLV

With `COCOc1cc(OCc2ccccc2)c2c(=O)cc(-c3ccc(OCCCc4cn(CCOCCOc5ccc(-c6cc(=O)c7cc(F)ccc7o6)cc5)nn4)cc3)oc2c1`, the Survival came to 63%.
As for `O=c1c(OCc2ccccc2)c(-c2ccc(OCCOCCn3cc(-c4ccc(-c5cn(CCOCCOc6ccc(-c7oc8ccccc8c(=O)c7OCc7ccccc7)cc6)nn5)cc4)nn3)cc2)oc2ccccc12`, the Survival is listed as 82%.
In the case of `Cc1ccc2oc(-c3ccc(OCCOCCOCCn4cc(-c5ccc(-c6cn(CCOCCOCCOc7ccc(-c8cc(=O)c9cc(C)ccc9o8)cc7)nn6)cc5)nn4)cc3)cc(=O)c2c1`, the Survival was 74%.
For `CCc1ccc(O)c(C(=O)/C=C/c2ccc(OCCCCc3cn(CCOCCOc4ccc(-c5oc6ccccc6c(=O)c5OCc5ccccc5)cc4)nn3)cc2)c1`, the Survival came out at 69%.
The result for `O=Cc1ccc(OCCCCc2cn(CCOCCOc3cccc(-c4oc5ccccc5c(=O)c4OCc4ccccc4)c3)nn2)cc1` reads 82%.
The result for `Cc1ccc2oc(-c3ccc(OCCCCc4cn(CCOc5cccc6c(=O)cc(-c7ccccc7)oc56)nn4)cc3)cc(=O)c2c1` reads 75%.
`O=c1cc(-c2ccccc2)oc2cc(OCCOCCn3cc(CN(Cc4cn(CCOCCOc5ccc6oc(-c7ccccc7)cc(=O)c6c5)nn4)Cc4cn(CCOCCOc5ccc6oc(-c7ccccc7)cc(=O)c6c5)nn4)nn3)ccc12`: the Survival amounted to 83%.
The result for `COc1cccc(COc2c(-c3ccc(OCCOCCn4cc(CN(CCOc5ccc6c(=O)cc(-c7ccccc7)oc6c5)Cc5ccccc5)nn4)cc3)oc3ccccc3c2=O)c1` reads 79%; that for `[N-]=[N+]=NCCOc1ccc2c(=O)cc(-c3ccccc3)oc2c1`, 79%.
Regarding `O=c1[nH]c(-c2ccc(OCCCc3cn(CCOCCOCCOc4ccc(-c5cc(=O)c6ccccc6o5)cc4)nn3)cc2)nc2ccccc12`, the Survival is 76%.
For `O=c1cc(-c2ccccc2)oc2cc(OCCCCc3cn(CCOCCOc4ccc5c(=O)cc(-c6ccccc6)oc5c4)nn3)ccc12` the value was 53%; for `O=c1cc(-c2ccccc2)oc2cc(OCCCc3cn(CCOCCOc4cccc(-c5oc6ccccc6c(=O)c5OCc5ccccc5)c4)nn3)ccc12`, 65%; for `O=Cc1ccc(OCCCCc2cn(CCOCCOc3ccc4c(=O)cc(-c5ccccc5)oc4c3)nn2)cc1`, 82%.
The result for `O=C1c2ccccc2C(=O)N1CCc1cn(CCOCCOc2cccc(-c3oc4ccccc4c(=O)c3OCc3ccccc3)c2)nn1` reads 62%; that for `CCc1ccc(O)c(C(=O)/C=C/c2ccc(OCCCCc3cn(CCOCCOCCOc4ccc(-c5cc(=O)c6cc(C)ccc6o5)cc4)nn3)cc2)c1`, 63%; that for `O=c1cc(-c2ccccc2)oc2cc(OCCN(Cc3ccccc3)Cc3cn(CCOCCOc4cccc(-c5oc6ccccc6c(=O)c5OCc5ccccc5)c4)nn3)ccc12`, 73%.
The result for `COCOc1cc(OCc2ccccc2)c2c(=O)cc(-c3ccc(OCCCc4cn(CCOCCOc5cccc(-c6oc7ccccc7c(=O)c6OCc6ccccc6)c5)nn4)cc3)oc2c1` reads 74%; that for `Cc1ccc(O)c(C(=O)/C=C/c2ccc(OCCCCc3cn(CCOCCOCCOc4ccc(-c5cc(=O)c6cc(C)ccc6o5)cc4)nn3)cc2)c1`, 67%; that for `C#CCCCCOc1ccc(C=O)cc1`, 86%.
For `O=c1cc(-c2ccccc2)oc2cc(OCCOCc3cn(CCOCCOc4ccc(-c5cc(=O)c6cc(F)ccc6o5)cc4)nn3)ccc12`, the Survival is listed as 54%.
The result for `COCOc1cc(OCc2ccccc2)c2c(=O)cc(-c3ccc(OCCCc4cn(CCOCCOCCOc5ccc(-c6oc7ccccc7c(=O)c6OCc6ccccc6)cc5)nn4)cc3)oc2c1` reads 89%; that for `Cc1ccc(C(=O)/C=C/c2ccc(OCCCCc3cn(CCOCCOCCOc4ccc(-c5oc6ccccc6c(=O)c5OCc5ccccc5)cc4)nn3)cc2)c(O)c1`, 71%.
For `O=c1cc(-c2ccccc2)oc2cc(OCCOCc3cn(CCOCCOCCOc4ccc(-c5cc(=O)c6cc(F)ccc6o5)cc4)nn3)ccc12`, the Survival amounted to 53%.
